Where two headings read alike, the source gives them in different places.

The values that follow come from article PMC7119000 (Phytomedicine, 2013).

Series [1] in a line: In vitro Caco-2 cell monolayer transport, apical-to-basolateral. The class given is in vitro ADME, human. The settings on record: human, Caco-2. In short, it runs like this: (§1)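 Caco-2 cells grown in high-glucose DMEM with 10% FBS and 1% nonessential amino acids at 37 °C, 5% CO2. Seeded at 1.0 × 10^5 cells/cm2 on 4.2 cm2 inserts. Monolayers with TEER >250 Ω cm2 were HBSS-washed and preincubated 1 h at 37 °C. Compound was loaded apically, with samples taken at 0–4 h. Analysed by UPLC–MS/MS; Papp = (dQ/dt)/(A × C0).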
For orientation: Caco-2 monolayers are a common model of the intestinal barrier.

The subject of series [2] is Caco-2 cell monolayers. The series is described as above. Type of series: in vitro ADME, human. The settings on record: for Apically loaded amount retained on the apical side: Caco-2 cell transport, authors' unpublished data. An outline of the steps: as §1
The format of series [3] is in vivo, rat. To be noted: for AUC(0-t) / Cmax / Tmax: male, SD, rat, plasma, po.
In series [4] the test system is Caco-2 cell monolayers. The settings on record: flavonoids glucosides; ref the previous report; cited from earlier work.

With `O=C(/C=C/c1ccc(O)c(O)c1)O[C@@H]1C[C@](O)(C(=O)O)C[C@@H](O)[C@H]1O` [Chlorogenic acid], the apparent permeability from apical to basolateral (Papp A→B) at 4 h in series [1] was 19 ± 3.35 ×10⁻⁶ cm/s. The “Papp-value increased to, compared to control” value in the series on Caco-2 cell monolayers [2] (with addition of 0.1% (w/v) of COS) is listed as 9800%. Further, in series [3] (25 mg/kg), the exposure AUC(0-t) is 658 ng·h/mL, the peak concentration (Cmax) is 284 ± 76.8 ng/mL and the Tmax is 13.8 min. Further, in series [3] (10 ml/kg), the AUC(0-t) was 541 ng·h/mL, the highest concentration (Cmax) was determined as 236 ± 61.2 ng/mL and the Tmax was 30 min. Besides, in series [3] (with COS 25 mg/kg, rats, oral), the “AUC increased to, compared to control” value is listed as 122%.

In the case of `O=c1cc(-c2ccc(O)c(O)c2)oc2cc(O[C@@H]3O[C@H](CO)[C@@H](O)[C@H](O)[C@H]3O)cc(O)c12` [Galuteolin], the “Apically loaded amount retained on the apical side” value (“Apically loaded amount retained” below) with Caco-2 cell monolayers [2] is reported as “about 100%”. In addition, the “Absorption into Caco-2 cell” value in the series with Caco-2 cell monolayers [4] is reported as “cannot be well absorbed”.

Consider `O=c1c(O[C@@H]2O[C@H](CO)[C@H](O)[C@H](O)[C@H]2O)c(-c2ccc(O)c(O)c2)oc2cc(O)cc(O)c12` [Hyperoside], for which the “Absorption into Caco-2 cell” value in the series with Caco-2 cell monolayers [4] is “cannot be well absorbed”.

As to `O=c1cc(-c2ccc(O)c(O)c2)oc2cc(O[C@@H]3O[C@H](CO)[C@H](O)[C@H](O)[C@H]3O)cc(O)c12` [Luteolin-7-o--β-D-galactoside], in the series on Caco-2 cell monolayers [4], the “Absorption into Caco-2 cell” value is listed as “cannot be well absorbed”.

Regarding `C[C@@H]1O[C@@H](OC[C@H]2O[C@@H](Oc3c(-c4ccc(O)c(O)c4)oc4cc(O)cc(O)c4c3=O)[C@H](O)[C@@H](O)[C@@H]2O)[C@H](O)[C@H](O)[C@H]1O` [Rutin], the “Apically loaded amount retained” value in the series with Caco-2 cell monolayers [2] is on record as “about 100%”. For the same molecule, in the series with Caco-2 cell monolayers [4], the “Absorption into Caco-2 cell” value is recorded as “cannot be well absorbed”.

Take `O=c1c(O[C@@H]2O[C@H](CO)[C@H](O)[C@H](O)[C@H]2O)c(-c2ccc(O)c(O)c2)oc2cc(O)cc(O)c12` [hyperin]: the “Apically loaded amount retained” value in the series with Caco-2 cell monolayers [2] was “about 100%”.

The term Papp A→B denotes the apparent permeability from the apical to the basolateral side of a cell layer. Lower therefore signals poor permeation. Usually AUC(0-t) stands for exposure summed from dosing to a finite time, without extrapolation to infinity. A lower AUC(0-t) goes with less exposure. As usually defined, the Cmax is the peak of the concentration-time curve. By Tmax is commonly meant the time at which the peak concentration occurs.
